From ChEMBL document CHEMBL2424619, “Small-molecule ligands of methyl-lysine binding proteins: optimization of selectivity for L3MBTL3” (J Med Chem, 2013)

Tests used:
[1] = target: Lysine-specific demethylase 5A (Homo sapiens, UniProt P29375); assay: Inhibition of JARID1A (unknown origin) after 30 mins by AlphaScreen assay
How it was run: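 AlphaScreen competition with histone peptide. Compounds in 3-fold, 10-point dilutions, top 10 or 30 μM; buffer 20 mM Tris pH 8.0, 25 mM NaCl, 2 mM DTT, 0.05% Tween-20. Protein-peptide mix 30 min RT, then streptavidin donor plus nickel-chelate acceptor beads (GST acceptor beads for GST-tagged PHF23, JARID1A) 30 min RT dark. […] Protein-free His6-biotin peptide counterscreen.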

[2] = target: T1, Chromobox protein homolog 7 (Homo sapiens, UniProt O95931); assay: Inhibition of CBX7 (unknown origin) after 30 mins by AlphaScreen assay
T1 sequence (O95931 whole entry): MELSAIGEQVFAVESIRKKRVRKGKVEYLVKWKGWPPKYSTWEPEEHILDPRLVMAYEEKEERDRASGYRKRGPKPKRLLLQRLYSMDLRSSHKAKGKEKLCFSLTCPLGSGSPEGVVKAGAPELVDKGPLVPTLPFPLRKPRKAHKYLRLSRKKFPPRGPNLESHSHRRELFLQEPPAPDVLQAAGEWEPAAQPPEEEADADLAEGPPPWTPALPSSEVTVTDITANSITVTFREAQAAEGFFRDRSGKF
How it was run: (§1)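 AlphaScreen competition with histone peptide. Compounds in 3-fold, 10-point dilutions, top 10 or 30 μM; buffer 20 mM Tris pH 8.0, 25 mM NaCl, 2 mM DTT, 0.05% Tween-20. Protein-peptide mix 30 min RT, then streptavidin donor plus nickel-chelate acceptor beads (GST acceptor beads for GST-tagged PHF23, JARID1A) 30 min RT dark. Protein-free His6-biotin peptide counterscreen.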

[3] = target: T2, Lethal(3)malignant brain tumor-like protein 4 (Homo sapiens, UniProt Q8NA19); assay: Inhibition of L3MBTL4 (unknown origin) after 30 mins by AlphaScreen assay; how it was run: as §1
T2 sequence (Q8NA19 whole entry): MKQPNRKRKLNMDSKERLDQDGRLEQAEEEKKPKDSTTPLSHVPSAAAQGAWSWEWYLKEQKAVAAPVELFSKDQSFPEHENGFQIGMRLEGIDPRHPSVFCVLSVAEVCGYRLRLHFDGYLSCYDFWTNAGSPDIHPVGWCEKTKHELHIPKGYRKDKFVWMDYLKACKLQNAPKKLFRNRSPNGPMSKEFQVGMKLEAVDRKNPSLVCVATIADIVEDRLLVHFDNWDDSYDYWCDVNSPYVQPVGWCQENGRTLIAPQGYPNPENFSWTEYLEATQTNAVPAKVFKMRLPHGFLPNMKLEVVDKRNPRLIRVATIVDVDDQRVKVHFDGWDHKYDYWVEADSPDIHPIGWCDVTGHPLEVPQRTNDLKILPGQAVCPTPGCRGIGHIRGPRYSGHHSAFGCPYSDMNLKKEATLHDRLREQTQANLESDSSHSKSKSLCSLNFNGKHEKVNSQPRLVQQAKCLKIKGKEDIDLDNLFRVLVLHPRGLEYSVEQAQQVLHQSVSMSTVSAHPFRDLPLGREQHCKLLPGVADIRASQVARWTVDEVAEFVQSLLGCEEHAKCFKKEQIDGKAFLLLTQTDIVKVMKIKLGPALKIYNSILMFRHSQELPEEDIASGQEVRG

[4] = target: T3, Lethal(3)malignant brain tumor-like protein 3 (Homo sapiens, UniProt Q96JM7); assay: Inhibition of L3MBTL3 (unknown origin) after 30 mins by AlphaScreen assay; how it was run: as §1
T3 sequence (Q96JM7 whole entry): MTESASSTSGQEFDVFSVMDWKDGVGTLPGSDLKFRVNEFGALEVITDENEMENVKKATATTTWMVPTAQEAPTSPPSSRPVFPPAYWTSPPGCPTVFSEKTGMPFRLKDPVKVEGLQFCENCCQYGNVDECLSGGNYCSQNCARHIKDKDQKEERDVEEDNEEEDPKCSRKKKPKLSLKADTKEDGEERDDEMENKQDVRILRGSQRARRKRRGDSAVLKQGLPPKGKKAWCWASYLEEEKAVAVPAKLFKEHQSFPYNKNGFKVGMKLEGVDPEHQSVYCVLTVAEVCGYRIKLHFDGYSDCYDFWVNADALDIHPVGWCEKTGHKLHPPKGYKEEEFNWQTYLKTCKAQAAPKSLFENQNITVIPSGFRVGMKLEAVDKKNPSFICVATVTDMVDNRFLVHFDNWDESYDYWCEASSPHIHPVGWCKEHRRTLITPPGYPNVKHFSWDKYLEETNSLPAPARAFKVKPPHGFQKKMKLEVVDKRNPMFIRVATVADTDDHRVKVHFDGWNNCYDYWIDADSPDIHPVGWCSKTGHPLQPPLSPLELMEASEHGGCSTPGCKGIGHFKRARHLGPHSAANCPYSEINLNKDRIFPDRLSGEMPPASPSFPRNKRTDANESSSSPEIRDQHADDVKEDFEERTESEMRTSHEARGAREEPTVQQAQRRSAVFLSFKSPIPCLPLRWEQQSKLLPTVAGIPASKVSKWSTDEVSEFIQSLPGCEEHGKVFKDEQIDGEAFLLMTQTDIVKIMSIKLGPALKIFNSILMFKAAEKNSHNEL

[5] = target: T3, Lethal(3)malignant brain tumor-like protein 3; assay: Inhibition of L3MBTL3 (unknown origin) using H4K20me2 as substrate after 30 mins by LNCE-TR-FRET assay

Lysine-specific demethylase 5A, sequence (P29375 whole entry): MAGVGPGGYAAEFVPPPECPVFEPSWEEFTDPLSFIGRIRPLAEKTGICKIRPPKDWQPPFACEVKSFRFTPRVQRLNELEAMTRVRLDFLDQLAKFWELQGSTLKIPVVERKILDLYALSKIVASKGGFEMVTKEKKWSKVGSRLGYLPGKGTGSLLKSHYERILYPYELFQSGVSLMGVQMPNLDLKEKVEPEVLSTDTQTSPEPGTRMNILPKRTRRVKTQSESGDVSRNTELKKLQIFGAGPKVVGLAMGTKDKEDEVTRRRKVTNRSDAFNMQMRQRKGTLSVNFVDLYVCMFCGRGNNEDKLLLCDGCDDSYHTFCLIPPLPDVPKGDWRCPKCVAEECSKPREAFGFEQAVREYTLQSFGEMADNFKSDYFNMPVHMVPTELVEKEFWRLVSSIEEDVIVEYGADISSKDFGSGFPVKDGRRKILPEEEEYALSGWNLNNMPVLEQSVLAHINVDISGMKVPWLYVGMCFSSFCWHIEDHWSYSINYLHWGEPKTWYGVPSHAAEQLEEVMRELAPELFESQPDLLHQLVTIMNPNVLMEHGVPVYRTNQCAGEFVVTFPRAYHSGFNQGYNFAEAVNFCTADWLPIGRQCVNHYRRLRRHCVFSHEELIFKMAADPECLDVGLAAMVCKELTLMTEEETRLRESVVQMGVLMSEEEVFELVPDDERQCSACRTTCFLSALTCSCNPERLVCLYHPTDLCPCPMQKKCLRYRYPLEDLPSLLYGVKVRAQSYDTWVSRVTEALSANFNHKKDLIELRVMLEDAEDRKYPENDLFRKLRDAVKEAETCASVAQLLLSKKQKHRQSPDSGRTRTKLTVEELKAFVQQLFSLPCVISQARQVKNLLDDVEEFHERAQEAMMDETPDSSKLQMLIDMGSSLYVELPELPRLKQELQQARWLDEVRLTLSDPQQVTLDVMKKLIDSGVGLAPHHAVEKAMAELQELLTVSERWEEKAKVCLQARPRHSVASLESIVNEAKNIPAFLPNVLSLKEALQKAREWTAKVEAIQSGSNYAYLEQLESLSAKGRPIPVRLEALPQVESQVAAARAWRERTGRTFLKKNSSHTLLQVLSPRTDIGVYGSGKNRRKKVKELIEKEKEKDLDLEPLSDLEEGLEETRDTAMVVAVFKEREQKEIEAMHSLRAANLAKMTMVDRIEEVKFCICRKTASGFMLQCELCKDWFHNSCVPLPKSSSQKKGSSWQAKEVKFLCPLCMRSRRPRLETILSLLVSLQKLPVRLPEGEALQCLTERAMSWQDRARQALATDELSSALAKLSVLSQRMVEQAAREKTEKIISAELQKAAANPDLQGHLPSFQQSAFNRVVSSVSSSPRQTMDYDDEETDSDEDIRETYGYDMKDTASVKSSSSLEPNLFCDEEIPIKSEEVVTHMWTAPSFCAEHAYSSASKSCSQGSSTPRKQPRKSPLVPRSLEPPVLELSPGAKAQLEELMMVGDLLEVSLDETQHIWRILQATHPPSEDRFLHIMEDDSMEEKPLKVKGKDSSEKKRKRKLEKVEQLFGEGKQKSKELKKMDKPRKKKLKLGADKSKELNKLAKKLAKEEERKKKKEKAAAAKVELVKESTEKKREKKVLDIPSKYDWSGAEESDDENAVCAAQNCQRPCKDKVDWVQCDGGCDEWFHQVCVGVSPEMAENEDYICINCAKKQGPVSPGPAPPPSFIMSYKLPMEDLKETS

SMILES	IC50 [1] [nM]	IC50 [2] [nM]	IC50 [3] [nM]	IC50 [4] [nM]	IC50 [5] [nM]
O=C(c1ccc(C(=O)N2CCC(N3CCCC3)C2)cc1)N1CCC(N2CCCC2)CC1 (stereo not given)	> 10000	> 10000	> 10000	250	220
O=C(c1ccc(C(=O)N2CCC(N3CCCC3)CC2)c(C(=O)N2CCC(N3CCCC3)CC2)c1)N1CCC(N2CCCC2)CC1	> 10000	> 10000	> 10000	120	110
CCN1Cc2ccc(NC(=O)c3ccc(C(=O)N4CCC(C5CCCN5)CC4)cc3Nc3ccccc3)cc2C1 (stereo not given)	> 10000	> 10000	> 10000	170	160
CC(C1CCN(C(=O)c2ccc(C(=O)N3CCC(N4CCCC4)CC3)cc2)CC1)N1CCN(C)CC1 (stereo not given)	> 10000	> 10000	> 10000	300	250
Cc1cc(C(=O)N2CCC(N3CCCC3)CC2)c(C)cc1C(=O)N1CCC(N2CCCC2)CC1	> 10000	> 10000	> 10000	210	240
O=C(c1ccc(C(=O)N2CCC(C3CCCN3)CC2)cc1)N1CCC(C2CCCN2)CC1 (stereo not given)	> 10000	> 10000	> 10000	640	800
O=C(c1ccc(C(=O)N2CCC(N3CCCC3)CC2)c(Oc2ccccc2)c1)N1CCC(N2CCCC2)CC1	> 10000	> 10000	> 10000	58	53
O=C(c1ccc(C(=O)N2CCC3(CCNC3)C2)cc1)N1CCC(N2CCCC2)CC1 (stereo not given)	> 10000	> 10000	> 10000	1800	2200
O=C(c1ccc(C(=O)N2CCC(N3CCCCC3)CC2)cc1)N1CCC(N2CCCCC2)CC1	> 10000	> 10000	> 10000	> 10000	> 10000
O=C(c1ccc(C(=O)N2CCC(N3CCOCC3)CC2)cc1)N1CCC(N2CCCC2)CC1	> 10000	> 10000	> 10000	1500	1100
O=C(c1ccc(C(=O)N2CCC(N3CCC3)CC2)cc1)N1CCC(N2CCC2)CC1	> 10000	> 10000	> 10000	400	350
O=C(c1ccc(C(=O)N2CCC3(CCNC3)CC2)cc1)N1CCC(N2CCCC2)CC1	> 10000	> 10000	> 10000	560	620

Further lines, with some results ahead:

IC50 [1] [nM]	IC50 [2] [nM]	SMILES	IC50 [3] [nM]	IC50 [4] [nM]	IC50 [5] [nM]
> 10000	> 10000	O=C(c1ccc(C(=O)N2CCC(N3CCCC3)CC2)c(-c2ccccc2)c1)N1CCC(N2CCCC2)CC1	> 10000	66	61
> 10000	> 10000	O=C(c1ccc(CN2CCC(N3CCCC3)CC2)cc1)N1CCC(N2CCCC2)CC1	> 10000	140	130
> 10000	> 10000	CN1CCC(N2CCN(C(=O)c3ccc(C(=O)N4CCC(N5CCCC5)CC4)cc3)CC2)CC1	> 10000	830	770
> 10000	> 10000	O=C(c1c(F)c(F)c(C(=O)N2CCC(N3CCCC3)CC2)c(F)c1F)N1CCC(N2CCCC2)CC1	> 10000	210	130
> 10000	> 10000	CN(C)C1CCN(C(=O)c2ccc(C(=O)N3CCC(N4CCCC4)CC3)cc2)CC1	> 10000	310	180
> 10000	> 10000	O=C(c1ccc(C(=O)N2CCC(N3CCCC3)CC2)nc1)N1CCC(N2CCCC2)CC1	> 10000	110	61
> 10000	> 10000	O=C(c1ccc(C(=O)N2CCC(N3CCCC3)CC2)c([N+](=O)[O-])c1)N1CCC(N2CCCC2)CC1	> 10000	160	88
> 10000	> 10000	CN(C)C1CCN(C(=O)c2ccc(C(=O)N3CCC(N(C)C)CC3)cc2)CC1	> 10000	> 10000	8000
> 10000	> 10000	O=C(c1ccc(C(=O)N2CCCC(N3CCCC3)CC2)cc1)N1CCCC(N2CCCC2)CC1 (stereo not given)	> 10000	110	110
